# Compound activity deposited in PubChem by several laboratories.
# WT yeast gro inh – growth inhibition of WT yeast, mitochondrial fusion screen. mitochondrial fusion phenotypic screen, WT strain. inhibition, % at 10 µM. 2.1% of 190,000 active. AID 1362; in the data active = inhibition above about 58%; tested in S. cerevisiae
# ABCG2 inh – blocks JC-1 efflux by human ABCG2 transporter. Q9UNQ0. IgMXP3 cells, flow cytometry. inhibition, % at 6.6 µM. 0.1% of 190,000 active. AID 1325;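 active = inhibition above 80%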;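 note: 0% = DMSO and 100% = nicardipine control wells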
# Target sequence (Q9UNQ0 whole entry, looked up): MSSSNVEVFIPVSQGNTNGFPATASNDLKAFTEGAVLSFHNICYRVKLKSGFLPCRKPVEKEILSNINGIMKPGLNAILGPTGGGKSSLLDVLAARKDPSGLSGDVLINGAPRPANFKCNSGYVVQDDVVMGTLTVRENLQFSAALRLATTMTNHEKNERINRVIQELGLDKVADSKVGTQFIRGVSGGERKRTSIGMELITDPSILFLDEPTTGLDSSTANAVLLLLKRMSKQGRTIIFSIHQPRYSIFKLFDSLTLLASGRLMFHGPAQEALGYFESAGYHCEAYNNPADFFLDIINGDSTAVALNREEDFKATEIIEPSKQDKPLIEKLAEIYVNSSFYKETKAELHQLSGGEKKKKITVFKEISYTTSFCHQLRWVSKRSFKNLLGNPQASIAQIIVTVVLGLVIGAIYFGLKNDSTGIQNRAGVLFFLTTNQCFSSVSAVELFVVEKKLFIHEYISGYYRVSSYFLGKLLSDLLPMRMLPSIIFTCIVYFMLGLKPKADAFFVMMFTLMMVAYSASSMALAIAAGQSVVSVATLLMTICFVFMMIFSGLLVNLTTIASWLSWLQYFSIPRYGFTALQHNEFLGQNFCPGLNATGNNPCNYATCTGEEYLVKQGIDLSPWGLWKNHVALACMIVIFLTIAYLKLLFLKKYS
#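 Times: 10 min at 25 °C | Test system: Two drug-resistant human cell lines, ABCG2 and ABCB1 | Quantity: 3 million cells/mL final, two lines in 1:1 ratio | Signal: Flow cytometry, 530 nm JC-1 signal | Dosing: Compound at 6.6 µM | Controls: Nicardipine and DMSO wells | Reagent: JC-1 as fluorescent efflux pump substrate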
# L major viab – inhibitors of Leishmania major promastigote growth. Leishmania major promastigotes, resazurin fluorescence viability. inhibition, % at 10 µM. 9% of 200,000 active. AID 1063; in the data active = inhibition above about 50%;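 note: promastigotes grown with compound for 44 hours at 28 °C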
# RAM inhibit – inhibitors of the yeast RAM network | S. cerevisiae dse1pr::URA3 reporter, 5-FOA growth OD615, 2 d; analog-sensitive cbk1-as2 kinase mutant strain | 1.8% of 190,000 active | AID 868 | inhibition, % at 50 µM;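 active = inhibition above a set limit, 3 SD over mean compound inhibition, cut at about 8.4% in these data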;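 note: 0% = DMSO-only wells with no growth and 100% = 10 µM 1-NA-PP1 full growth; inhibition rescues growth on 5-FOA so higher OD means more RAM inhibition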
# ABCB1 inh – inhibitors of human ABCB1 transporter, ABCG2 counter-screen. 0.067% of 190,000 active. P08183. CCRF-Adr cells, JC-1 efflux, flow cytometry. inhibition, % at 6.6 µM. AID 1326; in the data active = inhibition above about 40%;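 note: 0% = vehicle and 100% = reference inhibitor; higher value means more JC-1 retained so stronger ABCB1 efflux block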
# * hit, by the source's call; nt = no result given. Most compounds without a hit are left out; they make up all but 12% or so of the library.
SMILES,WT yeast gro inh,ABCG2 inh,L major viab,RAM inhibit,ABCB1 inh
COc1ccc(C(=O)C(OC(=O)c2ccccc2)c2ccccc2)cc1 (centres undefined),21,2,3,10*,0
Cc1nn(C2CCS(=O)(=O)C2)c(Cl)c1/C=C/C(=O)OCC(=O)c1cc(C)n(-c2ccc(F)cc2)c1C (centres undefined),10,43,98*,5,14
Cc1ccc(N2CCN(S(=O)(=O)N3CCOCC3)CC2)cc1C,-2,1,-1,2,0
COC(=O)c1c(NC(=O)Cc2cccs2)sc(C(=O)NC2CCCCC2)c1C,nt,nt,-7,nt,nt
Cc1nc2c(-c3ccccc3)c[nH]n2c(=O)c1Cc1ccccc1,-13,2,59*,3,0
CCOC(=O)Cc1csc(NS(=O)(=O)c2ccc(SC)cc2)n1,4,4,-2,-2,0
COc1ccc(Cl)cc1N=Cc1c(O)cc(C)oc1=O,nt,nt,-8,nt,nt
CCN(CC)CCCNC(=O)c1ccc2c(Cl)c3c(nc2c1)CCCC3,-15,7,83*,1,0
Cc1nnc(SCC(=O)Nc2ccc(Cl)cn2)s1,-13,4,57*,0,nt
O=C(CCSc1nc(-c2ccco2)cc(C(F)(F)F)n1)N1CCCc2ccccc21,14,6,76*,3,0
CCN(CC)c1ccc(NC(=O)c2ccccc2Br)cc1S(=O)(=O)Nc1ccccc1OC,-6,-17,97*,0,-1
CCS(=O)(=O)N1CCN(c2ccc([N+](=O)[O-])c(NCC3CCCO3)c2)CC1 (centres undefined),9,0,6,2,0
Cc1ccc(NC(=O)COC(=O)CCC(=O)c2ccc(Cl)cc2)cc1S(=O)(=O)N(C)C,3,-2,-3,11*,0
CCOc1ccc(NC2=C(Cl)C(=O)N(C3CCCCC3)C2=O)cc1,3,3,-8,7,0
COc1ccccc1N1CCN(CCCCCCOc2ccc(F)cc2)CC1,21,3,22,1,3
Cc1ccc(N2C(=O)C(Cl)=C(NCc3ccccc3)C2=O)c(C)c1,22,1,1,7,1
CSc1ccccc1NC(=O)CN1CCN(Cc2ccccc2)CC1,11,1,-3,0,1
Cc1ccc(CN2C(=O)CNC2=S)cc1,-7,-4,-6,4,0
Cc1cccc(N2CCN(C(=O)/C=C/c3cccs3)CC2)c1C,27,6,-1,3,1
CN(C)/C=C/C(=C\C(=O)C(F)(F)F)Nc1ccc(C(F)(F)F)cc1,-20,3,-8,0,0
Cc1ccc(-n2nc(C(=O)N3CCN(C)CC3)c3c4ccccc4n(C)c3c2=O)cc1,nt,nt,0,nt,nt
Cc1cs/c(=N\N=C2CCCCC2)n1Cc1ccco1,12,1,-9,1,0
O=C1C2C3C=CC(C3)C2C(=O)N1CCN1CCN(Cc2ccc([N+](=O)[O-])cc2)CC1 (centres undefined),3,2,72*,1,4
CCOc1ccccc1Nc1ccnc2cc(Cl)ccc12,15,4,53*,-1,1
COC(=O)c1cccc(Oc2cccc(C(F)(F)F)c2)n1,-9,1,-1,2,0
SMILES,WT yeast gro inh,ABCG2 inh,L major viab,RAM inhibit,ABCB1 inh
C=CCNCCCOc1ccc(Cl)cc1C(C)(C)C,75*,3,100*,3,1
c1ccc2c(c1)C(=NCC1CCCO1)NC2=NCC1CCCO1 (centres undefined),4,0,5,1,0
Cc1ccc2[nH]c(=O)c(CN(CC3CCCO3)C(=S)NCc3ccco3)cc2c1 (centres undefined),-2,8,57*,4,2
CCN1CCCC1CN(Cc1cc2c(C)cc(C)cc2[nH]c1=O)C(=O)NC1CCCCC1 (centres undefined),11,5,59*,0,0
CC(=O)N1CCc2cc(Br)cc(S(=O)(=O)NCCN3CCCCC3C)c21 (centres undefined),-13,-8,99*,1,-1
CCOC(=O)Cn1c(=O)oc2cc(S(=O)(=O)N3CCn4c3nc3ccccc34)ccc21,-4,0,-5,2,0
CCS(=O)(=O)N1Cc2ccccc2CC1C(=O)Nc1nc2ccccc2s1 (centres undefined),7,4,67*,0,1
O=C(Nc1ccc(Cl)cc1)c1ccc2c(c1)OCO2,80*,6,-5,1,1
Cc1nn(-c2ccccc2)c(=S)c2ccccc12,-12,-7,71*,1,-1
CCOC(=O)C1CCC(CN(Cc2ccccc2C)S(=O)(=O)c2ccc([N+](=O)[O-])cc2)CC1 (centres undefined),74*,19,86*,8,2
CCCN1CCN(c2ncnc3scc(C4COc5ccccc5O4)c23)CC1 (centres undefined),58*,2,19,2,1
CCn1c(=S)sc2c(=O)n(-c3ccccc3)c(SC)nc21,23,0,87*,3,0
Cc1ccccc1OCC(O)CN1CCN(CCN2C(=O)c3cccc4cccc(c34)C2=O)CC1 (centres undefined),30,13,100*,1,4
Cc1ccc(O)c(C(=O)CC(=O)c2ccccc2Cl)c1,55,1,95*,1,0
Oc1c(C(c2cccs2)N2CCN(c3ccccc3)CC2)ccc2cccnc12 (centres undefined),7,0,84*,1,0
O=C(NNc1nc(=O)c2cccnc2s1)c1ccccc1O,-3,2,41,3,0
CCC(C(=O)Nc1nc(C)c(C(=O)OC)s1)c1ccccc1 (centres undefined),13,10,24,0,2
CCOC(=O)c1cnc(-n2nc(C)cc2C)nc1NNc1nc(-c2ccccc2)cc(-c2ccccc2)n1,-12,28,100*,4,7
COc1ccc(CNC(=O)C/C(C)=N/NC(=O)COc2ccc(Br)cc2)cc1,-17,3,-8,1,0
COc1cc(C2NCC(c3ccc(Cl)cc3Cl)c3c2[nH]c2ccccc32)cc(OC)c1OC (centres undefined),82*,3,99*,0,8
CC(C)CCNC(=O)Cn1c(=O)oc2cc(S(=O)(=O)N3CCc4ccccc43)ccc21,-3,3,99*,2,2
CCc1ccc(/C(C)=N/NC(=O)c2ccccn2)cc1,9,-1,6,1,0
CCOc1ccccc1NC(=O)C(NCC1(N2CCCCC2)CCCCC1)c1ccccc1 (centres undefined),26,1,66*,2,1
Cn1c(-c2ccc(Cl)cc2)cnc1NCc1cc2c(cc1[N+](=O)[O-])OCO2,6,13,98*,-1,nt
Cc1ncoc1C(=O)N1CCCC(C(=O)c2ccc(C(F)(F)F)cc2)C1 (centres undefined),3,11,-6,3,0
CCc1ccc(NS(=O)(=O)c2ccc(OC)c(C)c2)cc1,59*,2,0,5,1
OCCCCNCc1ccc(OCc2ccccc2)cc1,4,11,90*,-1,0
